In the library only some 0.72% were active in any assay of this set; here they are far more common.
mIAP act: mouse IAP activation. muIAP, CDP-Star luminescence, 30 min; hits give high values; 1 = vehicle-only enzyme signal, 0 = enzyme-free wells. activation factor at 10 µM. actives 0.24% (n = 330,000). AID 2805;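 active = activation factor of at least 2 at 20 µM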
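System: mouse IAP enzyme. Reagent: CDP-Star chemiluminescent phosphatase substrate. Benchmarks: DMSO wells, no-enzyme wells. Times: 30 min enzyme-substrate-compound incubation at room temperature. Detection: luminescence from enzymatic CDP-Star hydrolysis. Doses: test compounds delivered from DMSO solution.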
hIAP block: human IAP inhibition; P09923; purified IAP, CDP-Star luminescence, 30 min; inhibition, % at 10 µM; actives 0.12% (n = 330,000); AID 2544;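 active = inhibition reaching a set limit with compound at 10 µM in the primary screen, cut at about 35% in these data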
Target sequence (P09923 whole entry, looked up): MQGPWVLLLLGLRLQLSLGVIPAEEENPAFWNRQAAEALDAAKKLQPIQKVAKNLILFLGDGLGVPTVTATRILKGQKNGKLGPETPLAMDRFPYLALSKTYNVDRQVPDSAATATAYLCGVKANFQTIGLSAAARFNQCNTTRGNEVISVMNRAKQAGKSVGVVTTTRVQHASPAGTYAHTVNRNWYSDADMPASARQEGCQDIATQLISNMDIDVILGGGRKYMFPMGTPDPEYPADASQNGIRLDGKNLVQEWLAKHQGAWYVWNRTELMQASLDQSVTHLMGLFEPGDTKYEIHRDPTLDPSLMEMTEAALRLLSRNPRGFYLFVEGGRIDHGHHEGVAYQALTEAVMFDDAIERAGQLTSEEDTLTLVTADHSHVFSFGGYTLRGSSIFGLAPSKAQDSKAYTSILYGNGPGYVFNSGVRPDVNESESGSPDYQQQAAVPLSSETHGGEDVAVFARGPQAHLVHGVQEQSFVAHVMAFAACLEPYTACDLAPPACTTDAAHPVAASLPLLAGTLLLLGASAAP
bIAP activator: increases bovine intestinal alkaline phosphatase activity; activation factor at 20 µM; actives 0.17% (n = 200,000); purified bovine IAP, CDP-star luminescence, 30 min; hits give high values; fold of DMSO-control signal, blank-subtracted;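 active = activation factor of 2 or more at 20 µM, a signal rise over negative controls twice the positive control's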
bIAP inhibitor: intestinal alkaline phosphatase (bovine) inhibition; 190,000 tested, under 10 active; inhibition, % at 20 µM; purified bovine IAP, CDP-star luminescence, 30 min;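 active = over 50% inhibition of intestinal alkaline phosphatase at 20 µM in the single-dose screen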
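System: purified bovine intestinal alkaline phosphatase (IAP) enzyme; Input: IAP diluted 1/65,000,000 in the well; Measured by: CDP-star luminescence signal; Compound dosing: 20 µM single dose; Incubation: 30 min reaction at room temperature.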
mIAP inh: mouse IAP inhibition; purified mouse IAP, CDP-Star luminescence, 30 min; actives 0.2% (n = 330,000); inhibition, % at 10 µM;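 active = inhibition of at least 40% at 10 µM in the primary screen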
hIAP activ: increases human intestinal alkaline phosphatase activity; P09923; purified human IAP, CDP-Star luminescence, 30 min; hits give high values; 1 = vehicle-only enzyme, 0 = enzyme-free background; activation factor at 10 µM; actives 0.16% (n = 330,000);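 active = activation factor of the enzyme at least 2-fold when tested at 20 µM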
Of the large screens only hits and unclear results are named; the others gave an inactive call.

CCOc1ccccc1NC(=O)c1cc(-c2ccncc2)nc2c(Cl)cccc12	none (no result: mIAP act, hIAP block, mIAP inh, hIAP activ)
Cc1c(CCOC(=O)C23CC4CC(CC(C)(C4)C2)C3)sc[n+]1Cc1ccccc1	mIAP inh 43
N#C/C(=C/c1ccc(N2CCCCC2)o1)C(=O)Nc1ccc(Cl)cc1	hIAP block 38
Cc1cccc(NC(=O)CN(CC2CCCO2)C(=O)c2cc3ccccc3o2)c1C (configuration not stated)	none (no result: bIAP activator, bIAP inhibitor)
COc1ccc(/C=N/N2C(=O)CSC2=S)cc1Br	none (no result: bIAP activator, bIAP inhibitor)
O=S(=O)(c1ccc2c(c1)OCCO2)N1CCC(n2nnc3cc(F)ccc32)CC1	bIAP activator 2.1
CCC(C)(C)NC(=O)C(c1cccs1)N(C(=O)c1ccn[nH]1)c1cccc(OC)c1 (configuration not stated)	bIAP activator 2.1
COCCNC(=O)/C=C/c1c(Cl)cccc1Cl	hIAP block 35
CCOc1ccc(-c2n[nH]c(=S)o2)cc1	mIAP inh 44
CC(C)(C)OC(=O)[C@H](Cc1ccccc1)NC(=O)c1nc[nH]c1C(=O)N1CCN(C(=O)OC(C)(C)C)CC1	mIAP inh 41.4 (no result: bIAP activator, bIAP inhibitor)
CSc1cccc(NC(=O)Nc2nc3c(C)cccc3s2)c1	mIAP act 2.1 (no result: bIAP activator, bIAP inhibitor)
CN(C)c1ccc(N=Nc2nc3ccccc3n2C)cc1	mIAP inh 42 (no result: bIAP activator, bIAP inhibitor)
O=C(NCCc1ccc(Cl)cc1)Nc1cccc(Cl)c1	mIAP act 2.9
S=c1[nH]nc(-c2ccccc2)n1/N=C/C=C/c1ccco1	mIAP inh 53
CC(COc1ccccc1Cc1ccccc1)N1CCCCC1 (configuration not stated)	hIAP block 40 (no result: bIAP activator, bIAP inhibitor)
CC(C)(C)NC(=O)C(c1ccc(F)cc1)N(Cc1ccccc1Cl)C(=O)c1ccn[nH]1 (configuration not stated)	bIAP activator 2.1
COc1ccc(CNC(=O)NCc2ccc(OC)c(OC)c2)cc1OC	none
COc1cc(Cl)ccc1NC(=O)COc1ccccc1C(=O)NN	none
c1ccc(-n2ncc3c2ncn2nnnc32)cc1	none
O=C(O)COc1ccccc1Cc1ccccc1	none
COc1ccc(C[C@H]2CN3C(=NC[C@@H]3Cc3ccccc3)N2CCNC(=O)CCC2CCCCC2)cc1	bIAP activator 2.1
COc1ccc(NC(=O)Nc2ccc3c(c2)N(C)C(=O)CS3)cc1Cl	none
S=C(NCCCc1ccccc1)Nc1ccc(Cl)cc1	mIAP act 2.7
COc1cc(CNCc2ccccn2)ccc1OCc1c(Cl)cccc1Cl	bIAP activator 2.5
CC(=O)N1N=C(c2ccccc2)CC1c1cccs1 (configuration not stated)	none (no result: bIAP activator, bIAP inhibitor)
COc1ccc(S(=O)(=O)Nc2cccc(/C=C/C(=O)O)c2)cc1	bIAP activator 4.6
CCC(C(=O)NC1CCCC1)N(Cc1cccs1)C(=O)Cn1nnc(-c2ccc(OC)c(OC)c2)n1 (configuration not stated)	mIAP act 2.1
CCOC(=O)c1ccc(NC(=O)NCc2ccccc2OC)cc1	mIAP act 2.35
CCOC(=O)c1c(C)[nH]c(C(=O)OCC(=O)c2ccc3c(c2)NC(=O)CO3)c1C	none (no result: bIAP activator, bIAP inhibitor)
FC(F)Oc1ccc(NC(=S)NCc2ccccc2)cc1Cl	mIAP act 2.2
CCc1ccc(NC(=O)C2CCN(S(=O)(=O)c3ccc4c(c3)CC(C)N4C(C)=O)CC2)cc1 (configuration not stated)	mIAP act 2.1 (no result: bIAP activator, bIAP inhibitor)
CC1=NN(c2ccc(C)cc2)C(=O)/C1=C/c1ccc(-c2cc([N+](=O)[O-])ccc2O)o1	none (no result: bIAP activator, bIAP inhibitor)
CC(NC(=S)Nc1ccc(OC(F)F)c(Cl)c1)C(C)(C)C (configuration not stated)	mIAP act 3.5
Cc1noc(-c2ccccc2)c1NC(=O)Nc1ccc(Cl)cc1	mIAP act 3.1 (no result: bIAP activator, bIAP inhibitor)
Fc1ccc(-n2cc(CNCCc3cccnc3)c(-c3ccccc3Cl)n2)cc1	none
O=C(COC(=O)CCc1ccccc1)Nc1ccc(F)cc1Cl	none (no result: bIAP activator, bIAP inhibitor)
COc1cc2c(cc1NC(=O)Nc1ccc(F)cc1)oc1ccccc12	none
Cc1cccc(NC(=S)NC2CC3CCCC(C2)N3Cc2cccs2)c1 (configuration not stated)	mIAP act 5.9
CCCCc1ccc(NC(=S)NCc2ccc(OC)cc2)cc1	mIAP act 2.5
Cc1ccc(C(NC(=O)NC(C)c2ccccc2)C(Cl)(Cl)Cl)cc1F (configuration not stated)	mIAP act 14
O=[N+]([O-])c1ccc(OCc2cn([C@@H](CO)c3ccccc3)nn2)c(Br)c1	none (no result: bIAP activator, bIAP inhibitor)
Cc1ccc(NC(=O)C2CCC(=O)N2)cc1C (configuration not stated)	none
CC1CCCCN1C(=O)CSc1nnc(Cc2ccccc2)n1C (configuration not stated)	bIAP activator 2.1
COC(=O)C(Cc1ccc(O)cc1)NC(=O)C1CCN(S(=O)(=O)c2ccc(C)cc2)CC1 (configuration not stated)	none (no result: bIAP activator, bIAP inhibitor)
Cc1ccc(NC(=O)C2CCN(C(=O)c3cccs3)CC2)c(C)c1	none (no result: bIAP activator, bIAP inhibitor)
COc1ccc(C(=O)/C(=C/c2cccs2)c2nc3ccccc3o2)cc1	mIAP inh 46
Cc1ccc(S(=O)(=O)N2CCC(C(=O)Nc3ccc(S(=O)(=O)N4CCCC4)cc3)CC2)cc1	none (no result: bIAP activator, bIAP inhibitor)
O=C(CCCn1cc([N+](=O)[O-])cn1)Nc1cccnc1	none (no result: bIAP activator, bIAP inhibitor)
C[C@@H](C(=O)Nc1ccc2ccccc2c1)[C@H]1C[C@]1(C)[C@H](NC(=O)OCc1ccccc1)c1ccccc1	none
COc1cc(C2CC(c3cccnc3)=NN2c2ccc(F)cc2)cc(OC)c1OC (configuration not stated)	mIAP act 2.23
COc1cc(CNCc2ccccn2)ccc1OCc1ccc(Cl)cc1	none
CCOc1cc(C#N)ccc1OCC(=O)NNC(=O)CC1CCS(=O)(=O)C1 (configuration not stated)	none (no result: bIAP activator, bIAP inhibitor)
O=C(N/N=C1\CCCc2c1[nH]c1ccc([N+](=O)[O-])cc21)c1ccncc1	none
COc1ccc(CC(=O)Nc2ccc(S(=O)(=O)N3CCN(C)CC3)cc2)cc1	none (no result: bIAP activator, bIAP inhibitor)
Cn1c(=O)[nH]c(=O)c2c1nc(NCCCn1ccnc1)n2Cc1ccccc1	bIAP activator 2.5
N#C/C(=C\c1ccc[nH]1)C(=O)N1CCCCC1	none (no result: bIAP activator, bIAP inhibitor)
C[C@H](CO)N1C[C@H](C)[C@H](CN(C)S(=O)(=O)c2cccs2)Oc2ccc(NC(=O)Nc3ccc4c(c3)OCO4)cc2CC1=O	mIAP act 2.3 (no result: bIAP activator, bIAP inhibitor)
O=C(Nc1ccc(F)cc1)Nc1cc(S(=O)(=O)N2CCOCC2)ccc1N1CCCC1	none
CCOc1ccc(C(=O)N/N=C/c2cc(Cl)ccc2[N+](=O)[O-])cc1	none
CN(Cc1ccccc1)C(=O)COC(=O)c1ccc(Br)o1	none (no result: bIAP activator, bIAP inhibitor)

High-throughput results deposited in PubChem by Sanford-Burnham Center for Chemical Genomics.
